What was measured:
[1] = Intrinsic clearance in human liver microsomes at 1 uM preincubated for 5 mins followed by NADPH addition and measured upto 60 mins by LC-MS analysis; assay type: ADME, Microsome; settings: read-out: CLH
Summary of the method: (§1)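 Human or mouse liver microsomes, final 1 mg/mL in 0.05 M phosphate buffer pH 7.4; compound final 1 μM, preincubated 37 °C 5 min, started with 1 mM NADPH; sampled at 0, 5, 15, 30, 60 min, methanol quench, −20 °C 1 h, centrifuged, supernatant by LC–MS.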

Hepatitis B virus = test: Antiviral activity against HBV infected in human HepG2-NTCP cells assessed as reduction in HBeAg secretion cells inoculated with virus for 4 hrs at room temperature and 37 degree C for 24 hrs followed inoculum changed with PMM medium for every 2 days until day 5 post infection by ELISA; assay type: functional, organism-based
[2] = Intrinsic clearance in mouse liver microsomes at 1 uM preincubated for 5 mins followed by NADPH addition and measured upto 60 mins by LC-MS analysis; assay type: ADME, Microsome; settings: read-out: CLH; summary of the method: as §1
[3] = Intrinsic clearance in rat liver microsomes at 1 uM preincubated for 5 mins followed by NADPH addition and measured upto 60 mins by LC-MS analysis; assay type: ADME, Microsome; settings: time 65 min, read-out: CLH
[4] = molecular target: T1, Hepatic sodium/bile acid cotransporter (Homo sapiens, UniProt Q14973); test: Inhibition of human NTCP expressed in human HepG2 cells assessed as decrease in NTCP surface expression at 2 uM incubated for 2 hrs by DAPI staining based analysis; assay type: cell-based; settings: hepg2, 2 h
T1 sequence (Q14973 whole entry): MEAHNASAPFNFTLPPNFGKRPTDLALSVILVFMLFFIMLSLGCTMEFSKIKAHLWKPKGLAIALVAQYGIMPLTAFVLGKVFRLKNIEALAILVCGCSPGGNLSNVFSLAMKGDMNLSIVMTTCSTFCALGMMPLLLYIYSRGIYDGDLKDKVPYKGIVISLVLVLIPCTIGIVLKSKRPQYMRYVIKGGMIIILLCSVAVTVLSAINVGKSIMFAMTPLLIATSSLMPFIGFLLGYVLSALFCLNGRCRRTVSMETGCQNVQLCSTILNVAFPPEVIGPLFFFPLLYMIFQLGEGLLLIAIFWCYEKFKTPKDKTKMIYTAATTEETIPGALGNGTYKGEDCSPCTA
Summary of the method: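 HepG2-NTCP cells treated 2 h with DMSO, compound or TLCA at 2 μM, then immunostained for NTCP to assess cell-surface distribution.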

Structure (SMILES) | microsomal CLint at 1 µM [1] | IC50 (Hepatitis B virus) | microsomal CLint at 1 µM [2] | microsomal CLint at 1 µM [3] | inhibition (INH) [4]
CCCCc1ccc(S[C@H]2C[C@@H](C)[C@H]([C@H]3C(=O)N[C@@H](CC)C(=O)N(C)CC(=O)N(C)[C@@H](CC(C)C)C(=O)N[C@@H](C(C)C)C(=O)N(C)[C@@H](CC(C)C)C(=O)N[C@@H](C)C(=O)N[C@H](C)C(=O)N(C)[C@@H](CC(C)C)C(=O)N(C)[C@@H](CC(C)C)C(=O)N(C)[C@@H](C(C)C)C(=O)N3C)O2)cc1 | 6.1 µL/min/mg | 262 nM | 2.5 µL/min/mg | 4 µL/min/mg | 
CC[C@@H]1NC(=O)[C@H]([C@@H]2O[C@@H](Sc3cc(OC)cc(OC)c3)C[C@H]2C)N(C)C(=O)[C@H](C(C)C)N(C)C(=O)[C@H](CC(C)C)N(C)C(=O)[C@H](CC(C)C)N(C)C(=O)[C@@H](C)NC(=O)[C@H](C)NC(=O)[C@H](CC(C)C)N(C)C(=O)[C@H](C(C)C)NC(=O)[C@H](CC(C)C)N(C)C(=O)CN(C)C1=O | 10.2 µL/min/mg | 117 nM | 5.5 µL/min/mg | 0.7 µL/min/mg | 
C[C@H](CCC(=O)NCCS(=O)(=O)O)[C@H]1CC[C@H]2[C@@H]3CC[C@@H]4C[C@H](O)CC[C@]4(C)[C@H]3CC[C@]12C [TAUROLITHOCHOLIC ACID] |  |  |  |  | Active

The next lines start with the values.

microsomal CLint at 1 µM [1] | IC50 (Hepatitis B virus) | microsomal CLint at 1 µM [2] | microsomal CLint at 1 µM [3] | inhibition (INH) [4] | Structure (SMILES)
6.1 µL/min/mg | 171 nM | 2.1 µL/min/mg | 1.4 µL/min/mg |  | CC[C@@H]1NC(=O)[C@H]([C@@H]2O[C@@H](Sc3cccc(NCc4ccccc4)c3)C[C@H]2C)N(C)C(=O)[C@H](C(C)C)N(C)C(=O)[C@H](CC(C)C)N(C)C(=O)[C@H](CC(C)C)N(C)C(=O)[C@@H](C)NC(=O)[C@H](C)NC(=O)[C@H](CC(C)C)N(C)C(=O)[C@H](C(C)C)NC(=O)[C@H](CC(C)C)N(C)C(=O)CN(C)C1=O
14.8 µL/min/mg | 101 nM | 3.3 µL/min/mg | 2 µL/min/mg |  | CC[C@@H]1NC(=O)[C@H]([C@@H]2O[C@@H](Sc3ccc(Cl)c(OC)c3)C[C@H]2C)N(C)C(=O)[C@H](C(C)C)N(C)C(=O)[C@H](CC(C)C)N(C)C(=O)[C@H](CC(C)C)N(C)C(=O)[C@@H](C)NC(=O)[C@H](C)NC(=O)[C@H](CC(C)C)N(C)C(=O)[C@H](C(C)C)NC(=O)[C@H](CC(C)C)N(C)C(=O)CN(C)C1=O
